Calls of active or inactive are those of the source. No cut-off for these calls is given here.
Key:
A549 [1] = test: Antiproliferative activity against human A549 cells after 72 hrs by MTT assay; type: functional, cell-based; conditions: A549, 72 h
HepG2 [2] = test: Antiproliferative activity against human HepG2 cells at 0.1 uM after 72 hrs by MTT assay realtive to control; type: functional
How it was run: (§1)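 MTT assay in triplicate wells. Cells (2 × 10^3/well) were attached 24 h, then treated at 0.1, 1, 10, 50 or 100 µM for 24, 48 or 72 h. MTT added for 4 h, SDS solubilisation, absorbance at 570/650 nm. Inhibition = 1 − (OD treated − blank)/(OD control − blank). Reported as mean ± SD of three independent experiments.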

HepG2 [3] = test: Antiproliferative activity against human HepG2 cells at 10 uM after 24 hrs by MTT assay realtive to control; type: functional; how it was run: as §1
HepG2 [4] = test: Antiproliferative activity against human HepG2 cells at 50 uM after 24 hrs by MTT assay realtive to control; type: functional; how it was run: as §1
HepG2 [5] = test: Antiproliferative activity against human HepG2 cells at 1 uM after 48 hrs by MTT assay realtive to control; type: functional; how it was run: as §1
HepG2 [6] = test: Antiproliferative activity against human HepG2 cells at 50 uM after 48 hrs by MTT assay realtive to control; type: functional; how it was run: as §1
A549 [7] = test: Antiproliferative activity against human A549 cells at 1 uM after 24 hrs by MTT assay relative to control; type: functional; how it was run: as §1
A549 [8] = test: Antiproliferative activity against human A549 cells at 10 uM after 24 hrs by MTT assay relative to control; type: functional; how it was run: as §1
A549 [9] = test: Antiproliferative activity against human A549 cells at 50 uM after 24 hrs by MTT assay relative to control; type: functional; how it was run: as §1
A549 [10] = test: Antiproliferative activity against human A549 cells at 10 uM after 48 hrs by MTT assay relative to control; type: functional; how it was run: as §1
A549 [11] = test: Antiproliferative activity against human A549 cells at 100 uM after 48 hrs by MTT assay relative to control; type: functional; how it was run: as §1
A549 [12] = test: Antiproliferative activity against human A549 cells at 1 uM after 72 hrs by MTT assay relative to control; type: functional; how it was run: as §1
HepG2 [13] = test: Antiproliferative activity against human HepG2 cells after 24 hrs by MTT assay; type: functional, cell-based; conditions: HepG2, 24 h
How it was run: (§2)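 MTT read-out. Cells seeded at 2 × 10^3/well, attached 24 h at 37 °C in 5% CO2, then exposed to 0.1–100 µM for 24, 48 or 72 h. MTT for 4 h, formazan dissolved in 10% SDS/NH4Cl for 10 h, absorbance at 570 nm corrected at 650 nm. % inhibition computed against untreated and blank wells. IC50 is the mean of at least three independent experiments.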

A549 [14] = test: Antiproliferative activity against human A549 cells after 24 hrs by MTT assay; type: functional, cell-based; conditions: A549, 24 h; how it was run: as §2
HepG2 [15] = test: Cell cycle arrest in human HepG2 assessed as accumulation at G0/G1 phase at 5 uM after 48 hrs by propidium iodide-staining based flow cytometry (reference value: 69.40%); type: functional
How it was run: (§3)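 HepG2 cells at 5.0 × 10^5/well were grown 24 h, then treated at 0, 2.5, 5.0 or 10.0 µM for 48 h alongside medium-only wells. Cells fixed in 70% ice-cold ethanol for ≥24 h, treated with RNase A at 37 °C for 30 min, then stained with propidium iodide for 30 min at 4 °C in the dark. DNA content read by flow cytometry. Average of at least three experiments.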

HepG2 [16] = test: Cell cycle arrest in human HepG2 assessed as accumulation at S phase at 2.5 uM after 48 hrs by propidium iodide-staining based flow cytometry (reference value: 21.46%); type: functional; how it was run: as §3
HepG2 [17] = test: Cell cycle arrest in human HepG2 assessed as accumulation at S phase at 5 uM after 48 hrs by propidium iodide-staining based flow cytometry (reference value: 21.46%); type: functional; how it was run: as §3
HepG2 [18] = test: Cell cycle arrest in human HepG2 assessed as accumulation at G2/M phase at 10 uM after 48 hrs by propidium iodide-staining based flow cytometry (reference value: 9.13%); type: functional; how it was run: as §3
HepG2 [19] = test: Cell cycle arrest in human HepG2 assessed as accumulation at S phase after 48 hrs by propidium iodide-staining based flow cytometry; type: functional; how it was run: as §3
HepG2 [20] = test: Induction of apoptosis in human HepG2 cells assessed as viable cells at 2.5 uM after 48 hrs by Annexin V-FITC/propidium iodide double staining-based flow cytometry (reference value: 86.4%); type: functional; conditions: HepG2, 48 h, read-out: Activity
HepG2 [21] = test: Induction of apoptosis in human HepG2 cells assessed as viable cells at 10 uM after 48 hrs by Annexin V-FITC/propidium iodide double staining-based flow cytometry (reference value: 86.4%); type: functional; conditions: HepG2, 48 h, read-out: Activity
HepG2 [22] = test: Induction of apoptosis in human HepG2 cells after 48 hrs by AnnexinV-FITC/propidium iodide double staining-based flow cytometry; type: functional, cell-based
HepG2 [23] = test: Induction of apoptosis in human HepG2 cells assessed as nuclear fragmentation at 2.5 to 20 uM after 48 hrs by Hoechst 33342/propidium iodide double staining based laser scanning confocal microscopy; type: functional, cell-based
How it was run: (§4)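 HepG2 plated at 5.0 × 10^4 cells/well in DMEM with 10% FBS, 24 h at 37 °C, then treated 48 h (2.5–20 µM). After two ice-cold PBS washes, cells were stained with Hoechst 33342/PI mixed 1:1 for 30 min at 37 °C in the dark, washed three times, and imaged by laser scanning confocal microscopy at 200×.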

HepG2 [24] = test: Induction of apoptosis in human HepG2 cells assessed as budded nuclei formation at 2.5 to 20 uM after 48 hrs by Hoechst 33342/propidium iodide double staining based laser scanning confocal microscopy; type: functional, cell-based; how it was run: as §4
HepG2 [25] = test: Induction of mitochondrial membrane potential loss in human HepG2 cells assessed as mitochondrial membrane potential levels at 2.5 uM after 48 hrs by rhodamine-123 dye based FACS analysis (reference value: 90.4%); type: functional
HepG2 [26] = test: Induction of apoptosis in human HepG2 cells assessed as intracellular free Ca2+ levels at 2.5 uM after 48 hrs by FL1 channel/FACS analysis (reference value: 14.2%); type: functional
How it was run: (§5)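 HepG2 seeded at 5.0 × 10^5 cells/mL, 24 h at 37 °C in 5% CO2, then treated 48 h (2.5–20 µM). Harvested cells were washed in ice-cold PBS and loaded with 4 µM Fluo-3/AM for 30 min. After trypsinizing, they were washed twice and resuspended in HEPES, and fluorescence was measured in the FL-1 channel by flow cytometry. Values are averages of at least three independent experiments.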

HepG2 [27] = test: Induction of apoptosis in human HepG2 cells assessed as intracellular free Ca2+ levels at 5 uM after 48 hrs by FL1 channel/FACS analysis (reference value: 14.2%); type: functional; how it was run: as §5
HepG2 [28] = test: Induction of apoptosis in human HepG2 cells assessed as intracellular free Ca2+ levels at 20 uM after 48 hrs by FL1 channel/FACS analysis (reference value: 14.2%); type: functional; how it was run: as §5
HepG2 [29] = test: Induction of apoptosis in human HepG2 cells assessed as intracellular free Ca2+ levels after 48 hrs by FL1 channel/FACS analysis; type: functional, cell-based; how it was run: as §5
[30] = target: T1, Epidermal growth factor receptor (Homo sapiens, UniProt P00533); conditions: HEK293, at 1 µM
T1 sequence (P00533 whole entry): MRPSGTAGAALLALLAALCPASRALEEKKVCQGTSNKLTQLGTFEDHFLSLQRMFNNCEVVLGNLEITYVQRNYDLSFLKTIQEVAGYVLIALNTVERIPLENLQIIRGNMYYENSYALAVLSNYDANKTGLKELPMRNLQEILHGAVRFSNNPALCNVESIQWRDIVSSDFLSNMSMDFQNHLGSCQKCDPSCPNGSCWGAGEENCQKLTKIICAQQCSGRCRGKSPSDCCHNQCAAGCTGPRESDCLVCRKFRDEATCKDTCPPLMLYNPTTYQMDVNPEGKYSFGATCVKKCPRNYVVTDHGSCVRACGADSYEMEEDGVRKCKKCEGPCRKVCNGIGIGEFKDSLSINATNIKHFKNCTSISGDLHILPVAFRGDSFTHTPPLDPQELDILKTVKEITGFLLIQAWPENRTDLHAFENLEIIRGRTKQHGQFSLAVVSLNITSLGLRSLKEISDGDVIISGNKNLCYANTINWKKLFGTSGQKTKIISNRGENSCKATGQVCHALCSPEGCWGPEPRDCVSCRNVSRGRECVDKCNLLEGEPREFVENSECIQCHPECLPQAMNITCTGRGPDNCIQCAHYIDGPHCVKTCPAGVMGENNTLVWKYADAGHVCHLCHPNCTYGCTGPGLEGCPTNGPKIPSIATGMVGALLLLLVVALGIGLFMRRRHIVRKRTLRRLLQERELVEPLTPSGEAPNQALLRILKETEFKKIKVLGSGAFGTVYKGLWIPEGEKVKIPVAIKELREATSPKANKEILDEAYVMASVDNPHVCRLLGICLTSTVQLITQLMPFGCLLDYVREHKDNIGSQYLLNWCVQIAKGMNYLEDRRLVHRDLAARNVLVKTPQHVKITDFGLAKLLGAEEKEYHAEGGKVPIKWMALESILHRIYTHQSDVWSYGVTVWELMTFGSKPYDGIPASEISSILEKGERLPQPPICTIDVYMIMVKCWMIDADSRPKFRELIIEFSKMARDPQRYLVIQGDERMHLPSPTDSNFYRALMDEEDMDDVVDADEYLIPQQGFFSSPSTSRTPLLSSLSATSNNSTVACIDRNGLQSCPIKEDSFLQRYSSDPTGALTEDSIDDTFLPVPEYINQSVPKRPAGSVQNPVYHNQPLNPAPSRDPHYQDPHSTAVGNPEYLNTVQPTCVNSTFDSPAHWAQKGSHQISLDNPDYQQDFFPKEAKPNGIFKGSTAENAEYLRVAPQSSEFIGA

[31] = target: T1, Epidermal growth factor receptor; conditions: HEK293, at 10 µM

Compound: COc1cc2c(Nc3ccc(C#N)cc3)ncnc2cc1OCCCN1CCC(c2ccccc2)CC1
- IC50 (A549 [1]): 9.5 µM
- Activity (HepG2 [2]): 7.4%
- Activity (HepG2 [3]): 63.5%
- Activity (HepG2 [4]): 99.1%
- Activity (HepG2 [5]): 8.6%
- Activity (HepG2 [6]): 108%
- Activity (A549 [7]): 1.9%
- Activity (A549 [8]): 24.7%
- Activity (A549 [9]): 85.3%
- Activity (A549 [10]): 13.5%
- Activity (A549 [11]): 91.4%
- Activity (A549 [12]): 1.5%
- IC50 (HepG2 [13]): 13 µM
- IC50 (A549 [14]): 15 µM
- Activity (HepG2 [15]): 65.53%
- Activity (HepG2 [16]): 22.44%
- Activity (HepG2 [17]): 25.1%
- Activity (HepG2 [18]): 9.57%
- Activity (HepG2 [19]): Dose-dependent effect
- viability at 2.5 µM (HepG2 [20]): 47.5%
- viability at 10 µM (HepG2 [21]): 1.3%
- Activity (HepG2 [22]): Dose-dependent effect
- Activity (HepG2 [23]): Active
- Activity (HepG2 [24]): Active
- Activity (HepG2 [25]): 88.3%
- Activity (HepG2 [26]): 41.7%
- Activity (HepG2 [27]): 43.2%
- Activity (HepG2 [28]): 52.7%
- Activity (HepG2 [29]): Dose-dependent effect
- inhibition [30]: 94.3%
- inhibition [31]: 99.1%

From ChEMBL document CHEMBL4130355, “Development of a series of novel 4-anlinoquinazoline derivatives possessing quinazoline skeleton: Design, synthesis, EGFR kinase inhibitory efficacy, and evaluation of anticancer activities in vitro” (Eur J Med Chem, 2017)
